Compound activity as filed in PubChem BioAssay.
miR-122 sensor: inhibitors of miR-122 in Huh7 cells. Huh7 miR-122 Renilla luciferase sensor, 48 h; neutral wells = 0, positive control = 100. activation (reporter increase), % at 12.5 µM. 0.3% of 340,000 active. AID 602342;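 active means mean replicate activation score at least 90 and every replicate individually at or above 90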;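 further: higher luciferase means less miR-122 activity so hits act as miR-122 inhibitors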
SR-BI uptake up: SR-BI HDL lipid transfer activation; CHO ldlA[mSR-BI] cells, DiI-HDL uptake fluorescence, 3 h; 100 = double the neutral-control signal; 0.096% of 320,000 active; activation, % at 12.5 µM; AID 504775;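 active means mean replicate activation of at least 60% and every replicate at or above 60%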;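 further: 0% = median plate neutral-control signal and 100% = twice that signal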
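Assay system: LDL receptor-deficient CHO ldlA cells overexpressing murine SR-BI / Medium: BSA-supplemented, HEPES-buffered Ham's F12, pH 7.4 / Probe or stimulus: DiI-labelled HDL at 10 µg/mL final / Timing: compound with DiI-HDL co-incubation, 3 h at 37 °C / Technique: bottom-read cell fluorescence after medium removal, ex 550/em 595 nm / Measure: HDL uptake via cellular fluorescence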
SR-BI HDL uptake: mouse SR-BI HDL lipid transfer inhibition. ldlA[mSR-BI] CHO cells, DiI-HDL uptake fluorescence, 3 h. inhibition, % at 12.5 µM. 0.96% of 320,000 active. AID 488896;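 active means mean replicate inhibition of at least 70% and a set share of replicates each scoring 70 or more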;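 further: 0% = median of neutral control wells and 100% = median of positive control wells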
Target sequence (Q61009 whole entry, looked up): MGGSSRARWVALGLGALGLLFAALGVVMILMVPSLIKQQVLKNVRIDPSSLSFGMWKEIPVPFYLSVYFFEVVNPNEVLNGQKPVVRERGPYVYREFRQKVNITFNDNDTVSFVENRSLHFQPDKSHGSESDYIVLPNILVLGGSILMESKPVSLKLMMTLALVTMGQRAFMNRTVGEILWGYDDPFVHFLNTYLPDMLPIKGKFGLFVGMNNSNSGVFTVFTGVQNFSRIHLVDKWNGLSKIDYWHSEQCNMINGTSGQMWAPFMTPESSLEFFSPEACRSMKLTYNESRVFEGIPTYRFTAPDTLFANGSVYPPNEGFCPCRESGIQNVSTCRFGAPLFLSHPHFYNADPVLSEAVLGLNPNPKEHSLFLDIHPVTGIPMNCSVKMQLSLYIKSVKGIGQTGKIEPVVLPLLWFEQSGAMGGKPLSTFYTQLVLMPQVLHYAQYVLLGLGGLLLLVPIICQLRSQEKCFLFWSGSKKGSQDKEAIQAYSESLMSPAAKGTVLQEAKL
ARNT-TACC3 inh: disrupts binding between human ARNT and TACC3; AlphaScreen His-ARNT PAS-B/GST-TACC3 binding, luminescence; TACC3 fragment carries E629A point mutation; 0.66% of 390,000 active; inhibition, % at 9.99 µM; AID 623870;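 active means mean inhibition of replicates at least 50% and at least half of replicates each reaching 50%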;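 further: 0% = complete ARNT plus TACC3 wells and 100% = ARNT alone without TACC3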
CAL PDZ FP-1: blocks peptide binding to human CAL PDZ domain. Q9HD26. purified CAL PDZ, TMR-peptide fluorescence polarization, 1 h. inhibition, % at 20 µM. 0.02% of 330,000 active;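 active means highest replicate inhibition of at least 40%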;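 further: plate controls were DMSO neutral control wells for no effect and unlabeled competitor peptide control wells for full effect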
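Control set: unlabelled peptide and DMSO controls / Material: purified CerCALP PDZ construct / Timing: 1 h incubation at room temperature before polarization reading / Doses: 20 µM, one dose / Detection: fluorescence polarization (mP)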
CAL PDZ FP-2: CAL PDZ (human) peptide binding inhibition; Q9HD26; purified CAL PDZ, TMR-peptide fluorescence polarization, 1 h; inhibition, % at 24.9 µM; 0.92% of 300,000 active; AID 602252;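 active means mean inhibition of at least 30% with at least half of replicates also reaching 30%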;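 further: 0% = DMSO neutral control and 100% = excess unlabeled competitor peptide PRC23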
The depositor's hits bear a star; . = no result given; + = active, no number; ! = not confirmed by another sample; [ ] = another dose, or the depositor's remark. This is a sample that favours compounds with a hit; in the whole collection about 2.1% have one here.

SMILES	miR-122 sensor	SR-BI uptake up	SR-BI HDL uptake	ARNT-TACC3 inh	CAL PDZ FP-1	CAL PDZ FP-2
O=S(=O)(Nc1ccccc1)c1ccc(-c2cnc(C3CC3)o2)cc1	159*	10	-10	-3	-3	1
CCOc1ccc(-c2c(C(=O)N/N=C/c3ccccc3)nnn2-c2nonc2N)cc1	.	-74	74*	-6	0	-5
Cc1ccccc1S(=O)(=O)N1CCCCN2[C@@H](CO)[C@@H](c3ccc(-c4cncnc4)cc3)[C@@H]2C1	0[16.7 µM]	.	.	9	.	.
COc1ccccc1OCCC(=O)OCC(=O)Nc1ccc(Br)cc1F	.	-6	6	-6	-1	54*
COc1cc(/C=N\NC(=O)c2ccc(-c3ccccc3)cc2)cc(Br)c1O	.	-46	46	2	-1	-2
CCN1CCN(C(c2cccnc2)c2c(NC(=O)c3ccco3)sc(C)c2C)CC1 (stereo not drawn)	-4	6	-6	6	0	46*
Cc1ccc(-n2c(C)cc(/C=N/NC(N)=S)c2C)cc1	.	-30	30	-3	-1	3
O=C1OC(COCC#Cc2ccccc2)CN1c1ccccc1 (stereo not drawn)	-6	.	.	.	.	.
Cc1ccc(C(=O)NN2C(=O)c3ccc(S(=O)(=O)c4ccc(C(=O)O)cc4)cc3C2=O)cc1	-7	1	-1	-18	1	47*
CNC(=O)C[C@@H]1CC[C@H]2[C@@H](COc3ccc(NC(=O)c4ccc(C(F)(F)F)cc4)cc3C(=O)N2C)O1	21[16.7 µM]	.	.	-3	.	.
O=C(C[C@H]1CC[C@H](NC(=O)CN2CCOCC2)[C@@H](CO)O1)NC1CCCCC1	.	.	.	7	.	.
COc1ccc(-c2oc(=O)c3cc(OC)c(OC)cc3c2C#CCCCO)cc1	3	-78	78*	-29	-2	-5
COc1ccc(N2CCN(Cc3nc4c(c(=O)n(C)c(=O)n4C)n3CCc3ccccc3)CC2)cc1	-7	15	-15	-11	0	-2
COCC1CCN(C(=O)c2ccc3oc(CCCc4ccccc4)nc3c2)C1 (stereo not drawn)	1	1	-1	-8	+	-3
CCC(=O)N1CCc2cc(S(=O)(=O)NCCC(=O)NCc3ccc(F)cc3)ccc21	-3	-4	4	3	0	37*
C[C@H](CO)N1C[C@H](C)[C@@H](CN(C)CC2CCCCC2)Oc2c(NC(=O)C3CC3)cccc2C1=O	114*![16.7 µM]	25	-25	2	0	-5
O=C(C[C@H]1C[C@@H]2c3cc(NC(=O)NC4CCCC4)ccc3O[C@@H]2[C@@H](CO)O1)NCc1ccc(Cl)cc1	-7[16.7 µM]	.	.	-5	.	.
CN(C)Cc1cn(CC[C@H]2CC[C@@H](NS(=O)(=O)c3ccc(-c4ccccc4)cc3)[C@@H](CO)O2)nn1	-5[16.7 µM]	.	.	.	.	.
Cc1ccc(N2CCN(CCCN3C(=O)C4CCCN4C3=O)CC2)cc1 (stereo not drawn)	.	6	-6	-25	0	52*
CN(C(=O)CCl)C1CCCc2ccccc21 (stereo not drawn)	.	7	-7	18	-1	.
COC(=O)c1ccccc1SCC(=O)Nc1ccc(N2CCOCC2)cc1	-3	-25	25	2	-2	64*
C#CCOCCOCCOCCNc1nc(N2CCN(C(=O)[C@H]([C@@H](C)CC)n3cc([C@@H](N)Cc4ccc(O)cc4)nn3)CC2)nc(N2CCN(C(=O)[C@H](Cc3cc4ccccc4[nH]3)n3cc([C@@H](N)CC(C)C)nn3)CC2)n1	.	41	-41	-1	0	5
COc1ccc(NC(=O)N(C)C[C@@H]2OCCCC[C@H](C)Oc3ccc(NC(=O)Nc4ccc(C(F)(F)F)cc4)cc3C(=O)N([C@@H](C)CO)C[C@H]2C)cc1	1[16.7 µM]	.	.	11	.	.
C[C@@H]1CN([C@H](C)CO)C(=O)Cc2cc(NC(=O)C3CC3)ccc2O[C@H]1CN(C)C	7[16.7 µM]	.	.	-4	.	.
CNc1sc(C(=O)c2cccs2)c(N)c1-c1nc2ccccc2s1	4	-95	95*	2	2	5
COCC(=O)N1C[C@@H]2[C@H](c3ccccc31)[C@@H](CO)N2C(=O)c1ccccc1F	-29[16.7 µM]	.	.	2	.	.
Cc1cc2ccccc2n1CCNCc1c(C(=O)N2CCOCC2)nc2ccccn12	-16	-7	7	-4	0	82*
CCC(=O)Nc1ccc2c(c1)OC[C@@H](C)N(CC1CCOCC1)C[C@H](C)[C@H](OC)CN(C)C2=O	-4[16.7 µM]	.	.	-10	.	.
